# In the library only some 3.7% were active in any assay of this set; here they are far more common.
# EP2 antag: inhibitors of human EP2 prostaglandin E2 receptor; C6 glioma cells expressing human EP2, cAMP TR-FRET; cells stimulated with saturating PGE2; inhibition, % at 25 µM; actives 0.52% (n = 260,000); AID 1422;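 active = percent inhibition above 40 after rounding to a whole number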;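 note: rat C6 glioma host cells with rolipram phosphodiesterase inhibitor present; the protocol text gives 20 µM as final concentration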
# Target sequence (P43116 whole entry, looked up): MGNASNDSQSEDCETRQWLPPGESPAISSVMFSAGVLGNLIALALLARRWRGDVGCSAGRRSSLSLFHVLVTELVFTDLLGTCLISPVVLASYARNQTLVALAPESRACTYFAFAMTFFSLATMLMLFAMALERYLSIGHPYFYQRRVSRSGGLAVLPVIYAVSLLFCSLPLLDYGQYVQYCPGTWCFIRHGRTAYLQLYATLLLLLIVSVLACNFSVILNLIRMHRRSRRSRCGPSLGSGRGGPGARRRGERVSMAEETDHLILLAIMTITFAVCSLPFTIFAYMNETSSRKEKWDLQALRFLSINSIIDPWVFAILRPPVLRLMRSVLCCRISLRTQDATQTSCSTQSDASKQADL
# OX1R antag-1: human HCRTR1 antagonism; actives 0.43% (n = 330,000); O43613; inhibition, % at 5 µM; AID 434989; CHO/OX1R cells, Fluo-8 calcium fluorescence, orexin A;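 active = inhibition above its plate's threshold, mean inhibition of all tested compounds on the plate plus 3 SD, cut at about 37% in these data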
# OX1R antag-2: OX1R (human) antagonism. O43613. OX1R-expressing cells, FRET antagonist read-out. inhibition, % at 6.6 µM. actives 1.8% (n = 330,000); in the data active = inhibition mostly above about 38%, no sharp cut-off; inactive = mostly below about 40%
# CHO parental Ca: signal in parental CHO cells, OX1R antagonist counter-screen; actives 0.63% (n = 330,000); inhibition, % at 5.6 µM; parental CHO-K1, ATP-induced calcium, Fluo-8 fluorescence; AID 463079;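 active = inhibition above that plate's mean sample inhibition plus 3 SD, cut at about 26% in these data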
#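 Assay system: parental CHO cells; Read-out basis: percent inhibition of ATP-evoked calcium rise, normalized to controls; Benchmarks: ATP and no-ATP DMSO wells; Compound dosing: single nominal dose of 5.6 µM per compound; Signal: Fluo-8 calcium dye fluorescence; Also added: ATP as calcium-mobilizing challenge; Repeats: singlicate.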
# EP2 modulator: EP2 receptor (human) modulation; P43116; EP2-expressing cells, cAMP HTRF FRET, PGE2 co-stimulation; induction, % at 25 µM; actives 0.83% (n = 260,000); AID 940;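 active = compounds whose cAMP rise, as percent of the full-agonist control response, exceeds 60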;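 note: rat C6 glioma line stably carrying human EP2 under a CMV promoter; the protocol text gives 20 µM as final concentration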
# GPR7 antagonist: blocks human GPR7 receptor signaling. GPR7-expressing cells, fluorescence antagonist assay. actives 1.1% (n = 290,000). inhibition, % at 4.4 µM. P48145. AID 1861; in the data active = inhibition above about 16%, passing the limit was not always enough;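 note: cells stimulated with the agonist NPW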
# EP2 cAMP induct: EP2 receptor cAMP induction, counter-screens negative. shares compounds with EP2 modulator. AID 1080. C6 glioma EP2 cells, cAMP HTRF induction; plus low (about EC15) PGE2 agonist. actives 47% (n = 1,300). calls only at 20 µM (by protocol);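 active = cAMP induction above 50% in the main assay while under 30% in all four parallel counter assays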;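 note: rat C6 glioma cells stably expressing human EP2 receptor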
# Numbers stand for hits; i = inactive; nt = no result shown; + = active, no number.
SMILES,EP2 antag,OX1R antag-1,OX1R antag-2,CHO parental Ca,EP2 modulator,GPR7 antagonist,EP2 cAMP induct
Cc1ccc(NCc2n[nH]c(=S)n2Cc2ccccc2)cc1Cl,i,nt,nt,nt,i,i,i
CCOc1cc(/C=N/Nc2nnc(C)n2N)ccc1OC(C)=O,nt,nt,nt,nt,nt,i,nt
CCOC(=O)c1c(/N=C/C2C(=O)CCCC2=O)sc2c1CCCC2,i,i,i,i,i,i,i
C/C(CCc1oc2ccccc2c1-c1ccc(C)o1)=N/O,i,i,i,i,75,i,+
Nc1c(C(=O)Nc2ccc(N3CCOCC3)cc2)sc2nc3ccccc3cc12,i,nt,nt,nt,i,nt,nt
Cc1ccc(C)c(-n2c(-c3ccco3)n[nH]c2=S)c1,nt,i,i,i,nt,nt,nt
N#CN=C1SCCS1,i,i,i,i,66,i,i
CCCCCCCCCn1c2c(c(=N)c3c1CCC3)CCCC2,i,nt,nt,nt,i,67.6,nt
c1ccc2c(-c3nc(-c4ccncc4)no3)cccc2c1,i,i,i,i,i,i,nt
O=C(N/N=C/c1cccc(F)c1)NC1CCCCC1,i,i,i,i,85,i,+
COc1ccc(C=C2C(=O)OC(C)(C)OC2=O)cc1OC,i,i,i,i,i,i,nt
CCCc1cc(=O)[nH]c(SCC(=O)N2CCC(C)CC2)n1,nt,i,i,i,nt,i,nt
COc1ccc(CCN(C)Cc2nc(-c3cnccn3)no2)cc1OC,i,i,i,i,i,i,nt
O=C(O)CCSc1ccc2ccccc2n1,i,i,i,i,79.6,i,i
COC(=O)c1cn(C(=O)OC)c2ccccc12,i,i,i,i,i,i,nt
c1ccc(-c2ccccc2-c2nc(-c3cccnc3)no2)cc1,i,i,i,i,72,i,+
Cc1nc(CN2CCN(C(=O)NC3(c4ccccc4)CC3)CC2)cs1,i,i,i,i,i,i,nt
COc1ccc(NC(=O)c2ncoc2-c2ccc(OC)c(OC)c2)c(OC)n1,i,nt,nt,nt,i,nt,nt
Cc1cc(-c2sccc2C)nc(-n2cccc2)n1,i,i,i,i,75,i,+
COc1ccccc1CN(C)CC(=O)Nc1ccccc1-c1ccccc1,i,i,i,i,71,i,+
c1ccc(CCc2ccccc2-c2nc(-c3cccnc3)no2)cc1,i,i,i,i,82,i,+
O=[N+]([O-])c1ccc(Sc2ccccc2)nc1,i,i,i,i,i,i,nt
O=C(c1cccs1)N1CCN(c2ccc([N+](=O)[O-])cc2F)CC1,nt,i,i,i,nt,i,nt
CSc1nnc2c3ccccc3c3ccccc3c2n1,nt,nt,nt,nt,76,i,+
C=CCSc1nc(Oc2ccccc2)c2sccc2n1,i,i,i,i,69.3,i,i
SMILES,EP2 antag,OX1R antag-1,OX1R antag-2,CHO parental Ca,EP2 modulator,GPR7 antagonist,EP2 cAMP induct
O=[N+]([O-])c1ccc(/C=C/c2ccc3cccc(O)c3n2)cc1,nt,i,i,i,nt,i,nt
COc1ccc(/C=C/C(=O)NC(=S)Nc2ccc(S(=O)(=O)Nc3nc(C)cc(C)n3)cc2)cc1,i,nt,nt,nt,i,nt,nt
Cc1sc2nc(COC(=O)c3cccc(S(=O)(=O)N(C)c4ccccc4)c3)[nH]c(=O)c2c1C,i,i,i,i,i,i,nt
Cc1ccc(S(=O)(=O)N2c3ccccc3OCC2C(C)(C)C)cc1 (stereo unspecified),i,i,i,i,88,i,+
COc1cc(C(=O)N2C[C@H]3CC[C@H]2C3)ccc1OC1CCN(C(C)=O)CC1,nt,i,i,i,nt,i,nt
Cc1ccc2nc3nc(NCC4CCCO4)c(C(=O)NC4CCCCC4)cc3c(=O)n2c1 (stereo unspecified),i,i,i,i,i,i,nt
Cn1nnnc1SCC(=O)NC(=O)NCc1ccccc1,i,i,i,i,i,i,nt
c1ccc(-c2noc(-c3cccc4ccccc34)n2)cc1,i,i,i,i,69,i,i
Cc1cccc(Nc2ccc(NCc3ccccc3)nn2)c1,i,i,i,i,i,i,nt
Cc1ccc(C2CC(c3cccs3)=NN2C(=O)c2ccc(Br)o2)cc1 (stereo unspecified),i,i,i,i,i,i,i

# Source: PubChem BioAssay
